Assay results as given in ChEMBL document CHEMBL1687920, “Structure-based discovery of inhibitors of microsomal prostaglandin E2 synthase-1, 5-lipoxygenase and 5-lipoxygenase-activating protein: promising hits for the development of new anti-inflammatory agents” (J Med Chem, 2011).

Columns and labels:
[1] = molecular target: T1, Polyunsaturated fatty acid 5-lipoxygenase (Homo sapiens, UniProt P09917); test: Inhibition of human recombinant 5-lipoxygenase expressed in Escherichia coli MV1190 by cell free assay
T1 sequence (P09917 whole entry): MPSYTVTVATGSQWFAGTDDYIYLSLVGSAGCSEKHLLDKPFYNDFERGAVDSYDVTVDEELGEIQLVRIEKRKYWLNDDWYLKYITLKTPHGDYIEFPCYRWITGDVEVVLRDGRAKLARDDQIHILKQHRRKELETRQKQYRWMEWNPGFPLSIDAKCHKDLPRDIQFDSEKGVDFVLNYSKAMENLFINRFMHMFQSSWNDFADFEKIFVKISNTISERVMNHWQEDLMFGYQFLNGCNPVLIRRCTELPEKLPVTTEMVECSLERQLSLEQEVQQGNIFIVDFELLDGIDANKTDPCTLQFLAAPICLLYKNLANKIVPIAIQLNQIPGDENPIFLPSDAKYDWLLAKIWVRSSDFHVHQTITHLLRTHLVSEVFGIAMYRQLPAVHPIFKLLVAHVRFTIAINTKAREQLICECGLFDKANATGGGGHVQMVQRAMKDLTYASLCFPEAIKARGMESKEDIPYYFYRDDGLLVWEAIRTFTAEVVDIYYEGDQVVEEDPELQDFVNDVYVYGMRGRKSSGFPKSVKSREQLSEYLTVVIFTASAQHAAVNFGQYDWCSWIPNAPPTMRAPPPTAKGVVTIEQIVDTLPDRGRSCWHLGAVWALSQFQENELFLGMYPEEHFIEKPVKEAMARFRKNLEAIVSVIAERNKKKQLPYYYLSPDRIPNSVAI
Summary of the method: (§1)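 Cell-free activity assay with isolated human recombinant 5-LO. Compounds screened at 30 μM in DMSO, with 0.3% v/v DMSO as vehicle and BWA4C as positive control. IC50 taken from concentration-response curves. Means ± SE, n = 4-5.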

[2] = molecular target: T2, Polyunsaturated fatty acid 5-lipoxygenase (Homo sapiens) (UniProt P09917); test: Inhibition of human recombinant 5-lipoxygenase expressed in Escherichia coli MV1190 assessed as residual activity at 30 uM by cell free assay; summary of the method: as §1
T2 sequence (whole entry): T1 sequence (P09917 whole entry)

[3] = molecular target: T1, Polyunsaturated fatty acid 5-lipoxygenase; test: Inhibition of 5-lipoxygenase in human neutrophils
Summary of the method: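 Human neutrophils stimulated with ionophore A23187 to probe FLAP-dependent 5-LO product formation. Compounds in DMSO (vehicle 0.3% v/v) screened at 30 μM and tested in concentration-response. A FLAP inhibitor served as control. n = 4-5 for the curves.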

[4] = molecular target: T2, Polyunsaturated fatty acid 5-lipoxygenase (Homo sapiens); test: Inhibition of 5-lipoxygenase in human neutrophils assessed as residual activity at 30 uM; values are per cent of control
[5] = molecular target: Prostaglandin E synthase / mPGES-1 (Homo sapiens) (UniProt O14684); test: Inhibition of Prostaglandin E2 synthase-1 in IL1-beta stimulated microsomal fraction of human A549 cell assessed as residual activity at 30 uM; conditions: Microsome
[6] = molecular target: T2, Polyunsaturated fatty acid 5-lipoxygenase (Homo sapiens); test: Inhibition of 5-lipoxygenase in human neutrophils assessed as residual activity at 10 uM; values are per cent of control
[7] = molecular target: T2, Polyunsaturated fatty acid 5-lipoxygenase (Homo sapiens); test: Inhibition of human recombinant 5-lipoxygenase expressed in Escherichia coli MV1190 assessed as residual activity at 10 uM by cell free assay; values are per cent of control

Prostaglandin E synthase / mPGES-1 (Homo sapiens), sequence (O14684 whole entry, looked up): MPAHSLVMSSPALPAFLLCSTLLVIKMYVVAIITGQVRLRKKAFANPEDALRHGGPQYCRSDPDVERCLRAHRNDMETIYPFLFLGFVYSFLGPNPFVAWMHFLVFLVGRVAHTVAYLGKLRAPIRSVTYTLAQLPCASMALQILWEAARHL

Row | SMILES | IC50 [1] | remaining activity [2] | IC50 [3] | residual activity [4] | remaining activity [5] | residual activity [6] | residual activity [7]
1 | Oc1ccc(-c2ccc(-c3cn(CSc4ccccc4)nn3)cc2)cc1 | > 30 µM | 62.3% | 0.9 µM |  | 89% | 34.8% | 
2 | O=C(O)c1ccc(S(=O)(=O)n2cc(-c3ccc(-c4ccccc4COc4cccc5ccccc45)cc3)nn2)cc1 | 0.8 µM |  | 0.6 µM |  | 59.8% | 3.5% | 13.6%
3 | O=C(OCc1cn(CSc2ccccc2)nn1)c1ccccc1 | > 30 µM | 80.8% | 9.3 µM | 14.6% | 76.1% |  | 
4 | CN(C)c1cccc2c(S(=O)(=O)Nc3ccc(-c4ccc(-c5cn(CCCc6ccccc6)nn5)cc4)cc3)cccc12 | 4.1 µM | 5.1% | 2.8 µM |  | 85% | 21.2% | 
5 | O=Cc1ccc(-c2c(Cc3ccccc3)nnn2CSc2ccccc2)cc1 | > 30 µM | 57.3% | 6 µM |  | 72.1% | 17.3% | 
6 | Cc1ccccc1CCn1cc(-c2ccc(-c3ccccc3COc3cc(C(F)(F)F)ccc3Cl)cc2)nn1 | > 30 µM | 82.5% | > 30 µM | 92.1% | 87.9% |  | 
7 | c1ccc(CCCn2cc(-c3ccc(-c4ccccc4COc4cccc5ccccc45)cc3)nn2)cc1 | > 30 µM | 77.4% | > 30 µM | 79.9% | 96.8% |  | 
8 | Cc1ccccc1CCn1cc(-c2ccc(-c3ccc(N)cc3)cc2)nn1 | > 30 µM | 60.7% | 1.7 µM |  | 98.2% | 22% | 
9 | FC(F)(F)c1ccc(Cl)c(OCc2ccccc2-c2ccc(-c3cn(CCCc4ccccc4)nn3)cc2)c1 | 8.8 µM | 10.1% | > 30 µM | 52.7% | 91.9% |  | 

Results, then the molecule that gave them:

Row | IC50 [1] | remaining activity [2] | IC50 [3] | residual activity [4] | remaining activity [5] | residual activity [6] | residual activity [7] | SMILES
10 | > 30 µM | 58.4% | > 30 µM | 70.2% | 73.6% |  |  | Oc1ccc(-c2ccc(-c3cn(CCCc4ccccc4)nn3)cc2)cc1
11 | 27 µM | 48.8% | 0.4 µM |  | 60.1% | 1.1% |  | Oc1cccc(-c2ccc(-c3cn(CSc4ccccc4)nn3)cc2)c1
12 | > 30 µM | 82.9% | > 30 µM | 85.7% | 78.2% |  |  | c1ccc(CCCn2cc(-c3ccc(-c4cc5ccccc5c5ccccc45)cc3)nn2)cc1
13 | > 30 µM | 78.4% | > 30 µM | 84.5% | 90% |  |  | Cc1ccccc1CCn1cc(-c2ccc(-c3ccccc3COc3cccc4ccccc34)cc2)nn1
14 | > 30 µM | 59.2% | > 30 µM | 70.1% | 88.7% |  |  | c1ccc(CCCn2cc(-c3ccc(-c4ccc(Oc5ccccc5)cc4)cc3)nn2)cc1
15 | 6.7 µM | 20% | 9.2 µM | 20.1% | 12% |  |  | O=C(O)c1ccc(Cn2cc(-c3ccc(-c4ccccc4)cc3)nn2)c([N+](=O)[O-])c1
